Molecules are shown by their SMILES.

Results on 18 molecules are retold here after ChEMBL document CHEMBL1139506, “Effect on K(ATP) channel activation properties and tissue selectivity of the nature of the substituent in the 7- and the 3-position of 4H-1,2,4-benzothiadiazine 1,1-dioxides” (J Med Chem, 2005).

The species entered for data set [1] is Rattus norvegicus. Description: Concentration required for relaxation of the 30 mM KCl-induced contraction of rat aortic rings (n=4). The data set is classed as functional. Conditions: Aorta, read-out: ED50 (the source's name). The gist of the method:
(§1)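 Endothelium-denuded transverse aortic rings (3-4 mm) from fed Wistar rats (180-200 g); isometric tension by force transducer. After 60 min equilibration, contracted with 30 mM KCl; at stable tension, drug added cumulatively until maximal relaxation or up to 0.3 mM. Relaxation expressed as % of KCl contraction; ED50 (50% inhibition of KCl plateau) from dose curves; mean ± SEM (n).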

Data set [2] is filed under the species Rattus norvegicus. Description: Effect on insulin secretion from rat pancreatic islets at 10 uM concentration (n=16). The data set is classed as functional. The gist of the method: (§2)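 Islets isolated by collagenase from fed Wistar rats (180-220 g); groups of 10 preincubated 30 min, 37 °C, in bicarbonate salt medium with 2.8 mM glucose, 0.5% dialyzed albumin, O2/CO2 95:5. Then incubated 90 min, 37 °C, with 16.7 mM glucose plus drug. Insulin measured by radioimmunoassay against rat insulin standard; expressed as % of drug-free 16.7 mM glucose control; mean ± SEM (n).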

Data set [3] can be described thus: Ionization constant was determined. The data set is classed as physicochemical. A digest of the protocol:
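Ionization constant found by UV spectroscopy in aqueous buffers spanning pH 5 to 12; pKa calculated with the Debye-Hückel equation at the absorbance maximum of the basic form.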

The species named for data set [4] is Rattus norvegicus. Put plainly: Effect on insulin secretion from rat pancreatic islets at 50 uM concentration (n=15). The data set is classed as functional. A digest of the protocol: as §2
The species entered for data set [5] is Rattus norvegicus. Put plainly: Effect on insulin secretion from rat pancreatic islets at 10 uM concentration (n=14). The data set is classed as functional. A digest of the protocol:
as §2

The species named for data set [6] is Rattus norvegicus. Put plainly: Effect on insulin secretion from rat pancreatic islets at 50 uM concentration (n=16). It is filed as functional. A digest of the protocol: as §2
For data set [7], the species on record is Rattus norvegicus. Put plainly: Effect on insulin secretion from rat pancreatic islets at 10 uM concentration (n=22). It is filed as functional. A digest of the protocol:
as §2

The species entered for data set [8] is Rattus norvegicus. Put plainly: Effect on insulin secretion from rat pancreatic islets at 10 uM concentration (n=23). The data set is classed as functional. The gist of the method: as §2
The species named for data set [9] is Rattus norvegicus. Put plainly: Effect on insulin secretion from rat pancreatic islets at 10 uM concentration (n=15). It is filed as functional. The gist of the method:
as §2

The species entered for data set [10] is Rattus norvegicus. Description: Effect on insulin secretion from rat pancreatic islets at 50 uM concentration (n=21). The data set is classed as functional. The gist of the method: as §2
Data set [11] is filed under the species Rattus norvegicus. Description: Effect on insulin secretion from rat pancreatic islets at 10 uM concentration (n=24). The data set is classed as functional. The gist of the method:
as §2

The species entered for data set [12] is Rattus norvegicus. Put plainly: Effect on insulin secretion from rat pancreatic islets at 10 uM concentration (n=12). It is filed as functional. The gist of the method: as §2
The species entered for data set [13] is Rattus norvegicus. Description: Effect on insulin secretion from rat pancreatic islets at 1 uM concentration (n=23). It is filed as functional. The gist of the method: as §2
For data set [14], the species on record is Rattus norvegicus. Put plainly: ED50/IC50 ratio was determined. The data set is classed as functional.
Data set [15] is filed under the species Rattus norvegicus. Put plainly: Concentration giving 50% relaxation of the 30 mM KCl-induced contraction of rat aortic rings (n=6). The data set is classed as functional. Conditions: Aorta, read-out: ED50 (the source's name). The gist of the method:
as §1

The species entered for data set [16] is Rattus norvegicus. Put plainly: Concentration required for 50% inhibition of insulin release in rat pancreatic B-cells. The data set is classed as functional, cell-based.
The species entered for data set [17] is Rattus norvegicus. Put plainly: Concentration giving 50% relaxation of the 30 mM KCl-induced contraction of rat aortic rings (n=3). It is filed as functional. The note with it: Aorta, read-out: ED50 (the source's name). A digest of the protocol:
as §1

Data set [18] is filed under the species Rattus norvegicus. Description: Effect on insulin secretion from rat pancreatic islets at 50 uM concentration (n=13). It is filed as functional. The gist of the method:
as §2

The species entered for data set [19] is Rattus norvegicus. Description: Effect on insulin secretion from rat pancreatic islets at 1 uM concentration (n=15). It is filed as functional. The gist of the method: as §2
For data set [20], the species on record is Rattus norvegicus. Put plainly: Effect on insulin secretion from rat pancreatic islets at 50 uM concentration (n=18). It is filed as functional. The gist of the method:
as §2

Consider `CCOc1ccc2c(c1)S(=O)(=O)NC(NC1CCC1)=N2`, for which the EC50 in data set [1] was more than 300 µM. Besides, the Residual insulin release in data set [2] is given as 84.9%.

Consider `CC(C)NC1=NS(=O)(=O)c2cc(N)ccc2N1`, for which the pKa (usually the pH at which an ionisable group is half protonated) in data set [3] is 10.5. The EC50 in [1] is more than 300 µM. For the same molecule, the Residual insulin release in [4] amounted to 85.8%.

Take `CCOc1ccc2c(c1)S(=O)(=O)NC(NC(C)C)=N2`: the EC50 in data set [1] is 233 µM. Besides, the Residual insulin release in [5] worked out at 65.9%.

On to `CC(=O)Nc1ccc2c(c1)S(=O)(=O)N=C(NC(C)C)N2`, for which the pKa in data set [3] is 9.8. For the same molecule, in [1], the EC50 was more than 300 µM. The Residual insulin release in data set [6] is on record as 89.3%.

As for `CCC(C)NC1=NS(=O)(=O)c2cc(C(F)(F)F)ccc2N1` (centres undefined), the EC50 in [1] is 8.9 µM. Moreover, the Residual insulin release in [7] worked out at 76.1%; in data set [4], 28.6%.

For `CC(C)NC1=NS(=O)(=O)c2cc(C(N)=O)ccc2N1`, the EC50 in data set [1] is 175 µM. The molecule further registered a Residual insulin release in data set [8] of 76.6%.

Take `CC(C)C(C)NC1=NS(=O)(=O)c2cc([N+](=O)[O-])ccc2N1` (centres undefined): in [1], the EC50 was found to be 2.8 µM. In data set [6], the Residual insulin release came to 90.4%.

Consider `N#Cc1ccc2c(c1)S(=O)(=O)N=C(NC1CCC1)N2`, for which the EC50 in [1] was 57.9 µM. The results for the Residual insulin release in [9] and in [10] were 102.6% and 54.3%, respectively.

As for `CCNC1=NS(=O)(=O)c2cc(OCC)ccc2N1`, in [1], the EC50 was found to be 162 µM. The Residual insulin release in [11] amounted to 75%.

On to `CCNC1=NS(=O)(=O)c2ccccc2N1`, for which, in data set [1], the EC50 was more than 300 µM. In addition, the Residual insulin release in [12] turned out to be 25.8%; in data set [13], 77.4%.

As for `CCCNC1=NS(=O)(=O)c2cc(C(=O)O)ccc2N1`, the EC50 in data set [1] was more than 300 µM. Moreover, the Residual insulin release is given as 97.6% in data set [9] and 95.3% in data set [4].

Consider `CCNC1=NS(=O)(=O)c2cc(C)ccc2N1`, for which the Ratio in data set [14] was determined as 84. Besides, the EC50 in data set [15] was 210 µM. In [16], the IC50 (usually the concentration that inhibits the measured activity by half) turned out to be 2.5 µM. Further, the Residual insulin release in [12] came out at 8.6%; in data set [13], 83.8%.

Molecule `Cc1ccc2c(c1)S(=O)(=O)N=C(NC(C)C)N2` gave a pKa in [3] of 10.2. Also, in data set [14], the Ratio was determined as 100. Further, in data set [17], the EC50 amounted to 200 µM. The molecule further yielded an IC50 in data set [16] of 2 µM. The Residual insulin release is recorded as 8.5% in data set [5], 3.5% in data set [18] and 71.3% in data set [19].

As for `CCC(C)NC1=NS(=O)(=O)c2cc([N+](=O)[O-])ccc2N1` (centres undefined), the EC50 in data set [1] was found to be 6.1 µM. The molecule also yielded a Residual insulin release in data set [20] of 63.3%.

Turning to `CCCCCc1ccc2c(c1)S(=O)(=O)NC(NC(C)C)=N2`, in [1], the EC50 was determined as 20.1 µM. Further, the Residual insulin release in data set [2] is 106%.

`CCC(C)NC1=NS(=O)(=O)c2cc(S(C)(=O)=O)ccc2N1` (centres undefined): the EC50 in data set [1] is 126 µM. The same molecule gave a Residual insulin release in [2] of 97.2%.

Take `CCCCCc1ccc2c(c1)S(=O)(=O)NC(NC1CCC1)=N2`: the EC50 in [1] is more than 30 µM. In data set [9], the Residual insulin release worked out at 95.3%.

`CC(C)NC1=NS(=O)(=O)c2ccccc2N1` returned a pKa in data set [3] of 9.98. For the same molecule, in data set [14], the Ratio is on record as more than 79. The EC50 in data set [1] was more than 300 µM. In data set [16], this molecule had an IC50 of 3.8 µM. For the same molecule, the Residual insulin release in data set [2] is on record as 34.9%; in [19], 73.7%.
